Assays:
[1] = Inhibition of Trypanosoma cruzi trans-sialidase containing catalytic domain (N58F, R200K) and lectin-like domain (S495 K, V496G, E520K, D593G, I597D, H599R) mutation expressed in Escherichia coli JM109 assessed as MuNANA substrate hydrolysis in presence of 0.1% Triton X-100 by discontinuous fluorimetric assay
Procedure, shortened: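 Recombinant TcTS lacking the C-terminal SAPA repeat, His-tagged (pTrcHisA) and purified by cation exchange, Ni affinity and gel filtration. Conditions: 8 ng/ml enzyme, 50 µM MuNANA, 50 mM Tris-HCl pH 7.5, 0.1% Triton X-100, 10% DMSO, 25 °C for 30 min. Stopped with 0.2 M Na2CO3 pH 10. Released Mu read at ex 355/em 460 nm in two or three replicates, corrected for compound fluorescence interference.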

Sialidase-2 = Sialidase-2 (Homo sapiens, UniProt Q9Y3R4); experiment: Inhibition of human Neu2 assessed as MuNANA substrate hydrolysis in presence of 0.1% Triton X-100 by discontinuous fluorimetric assay
Procedure, shortened: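 Recombinant human Neu2 expressed from pET15b in E. coli BL21(DE3) and purified on DEAE and His-Trap columns. Reactions were quenched with 0.2 M Na2CO3 (pH 10), and released 4-methylumbelliferone was read at ex 355/em 460 nm. Runs were in duplicate or triplicate, corrected for compound fluorescence interference.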

[2] = Selectivity for Trypanosoma cruzi trans-sialidase mutant over human Neu2
[3] = Noncompetitive inhibition of Trypanosoma cruzi trans-sialidase containing catalytic domain (N58F, R200K) and lectin-like domain (S495 K, V496G, E520K, D593G, I597D, H599R) mutation expressed in Escherichia coli JM109 by discontinuous fluorimetric assay using Lineweaver-Burke plot
Procedure, shortened: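 Same MuNANA hydrolysis assay with purified recombinant TcTS at 25 °C in Tris-HCl pH 7.5. MuNANA was varied over 25–200 µM against several inhibitor concentrations, in triplicate. The inhibition mode was assigned by best fit, and Ki for noncompetitive inhibition was taken from the Lineweaver–Burk double-reciprocal plot.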

Trypanosoma cruzi = experiment: Antiparasitic effect against Trypanosoma cruzi assessed as induction of parasite lysis; type: functional, organism-based

Sialidase-2, sequence (Q9Y3R4 whole entry): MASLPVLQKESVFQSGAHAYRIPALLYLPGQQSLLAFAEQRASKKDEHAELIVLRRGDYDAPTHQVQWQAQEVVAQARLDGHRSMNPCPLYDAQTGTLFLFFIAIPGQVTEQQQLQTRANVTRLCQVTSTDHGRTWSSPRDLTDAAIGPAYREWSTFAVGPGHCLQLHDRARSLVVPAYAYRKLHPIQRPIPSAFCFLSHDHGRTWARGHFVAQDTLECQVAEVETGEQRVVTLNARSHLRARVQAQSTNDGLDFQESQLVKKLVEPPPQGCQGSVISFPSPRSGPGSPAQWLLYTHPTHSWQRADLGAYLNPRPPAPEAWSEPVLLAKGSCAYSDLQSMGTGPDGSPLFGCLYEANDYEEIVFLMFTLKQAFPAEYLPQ

For `O=C(O)c1cc(O)c2c(c1)C(=O)c1cc(O)c(Cl)c(O)c1C2=O`, the IC50 [1] was 0.58 µM, the IC50 (Sialidase-2) was > 100 µM and the Ratio IC50 [2] was > 170. It also gave a Ki [3] of 0.89 µM.
For `O=c1cc(-c2ccccc2O)oc2cc(O)cc(O)c12`, the IC50 [1] was 360 µM, the IC50 (Sialidase-2) was 70 µM and the Ratio IC50 [2] was 0.2.
In the case of `O=c1cc(-c2ccc(O)cc2)oc2cc(O)ccc12`, the IC50 [1] is reported as > 1000 µM, the IC50 (Sialidase-2) is reported as 470 µM and the Ratio IC50 [2] is reported as < 0.5.
Compound `O=C(O)c1ccc2c(c1)C(=O)c1ccccc1C2=O` has an IC50 [1] of 430 µM, an IC50 (Sialidase-2) of 800 µM and a Ratio IC50 [2] of 1.9.
With `O=c1cc(-c2ccc(O)cc2)oc2cccc(O)c12` the IC50 [1] was > 1000 µM and the IC50 (Sialidase-2) was > 1000 µM.
For `O=c1cc(-c2ccccc2)oc2cccc(O)c12` [5-HYDROXYFLAVONE], the IC50 [1] was > 1000 µM and the IC50 (Sialidase-2) was > 1000 µM.
In the case of `Oc1cc(O)c2c(c1)O[C@@H](c1ccc(O)c(O)c1)[C@H](O)C2` [(-)-CATECHIN], the IC50 [1] is reported as > 1000 µM and the IC50 (Sialidase-2) is reported as > 1000 µM.
With `COc1ccc(-c2cc(=O)c3c(O)cc(O)cc3o2)cc1` [ACACETIN] the IC50 [1] was > 1000 µM and the IC50 (Sialidase-2) was > 1000 µM.
`O=c1cc(-c2ccc(O)cc2)oc2cc(O)cc(O)c12` [APIGENIN] gave an IC50 [1] of 78 µM, an IC50 (Sialidase-2) of 570 µM and a Ratio IC50 [2] of 7.3. It also gave a Ki [3] of 60 µM and an IC50 (Trypanosoma cruzi) of 680 µM.
`O=c1cc(-c2ccccc2)oc2cc(O)c(O)c(O)c12` [BAICALEIN] gave an IC50 [1] of 100 µM, an IC50 (Sialidase-2) of 130 µM and a Ratio IC50 [2] of 1.3.
In the case of `O=c1cc(-c2ccccc2)oc2cc(O)cc(O)c12` [CHRYSIN], the IC50 [1] is reported as 340 µM, the IC50 (Sialidase-2) is reported as 890 µM and the Ratio IC50 [2] is reported as 2.6.
In the case of `O=C1c2cccc(O)c2C(=O)c2c(O)cccc21` [DANTHRON], the IC50 [1] is reported as 710 µM, the IC50 (Sialidase-2) is reported as > 1000 µM and the Ratio IC50 [2] is reported as > 1.4.
Compound `Cc1cc(O)c2c(c1)C(=O)c1cc(O)cc(O)c1C2=O` [EMODIN] has an IC50 [1] of 110 µM, an IC50 (Sialidase-2) of 760 µM and a Ratio IC50 [2] of 6.9.
Work on `O=c1c(-c2ccc(O)cc2)coc2cc(O)cc(O)c12` [GENISTEIN] yielded an IC50 [1] of 230 µM, an IC50 (Sialidase-2) of 380 µM and a Ratio IC50 [2] of 1.7.
In the case of `COc1cc(O)c2c(=O)cc(-c3ccc(O)cc3)oc2c1` [GENKWANIN], the IC50 [1] is reported as 140 µM and the IC50 (Sialidase-2) is reported as > 1000 µM.
For `O=c1c(O)c(-c2ccc(O)cc2)oc2cc(O)cc(O)c12` [KAEMPFEROL], the IC50 [1] was 110 µM, the IC50 (Sialidase-2) was 230 µM and the Ratio IC50 [2] was 2.1.
`O=c1cc(-c2ccc(O)c(O)c2)oc2cc(O)cc(O)c12` [LUTEOLIN] showed an IC50 [1] of 22 µM, an IC50 (Sialidase-2) of 130 µM and a Ratio IC50 [2] of 5.9.
Work on `O=c1c(O)c(-c2cc(O)c(O)c(O)c2)oc2cc(O)cc(O)c12` [MYRICETIN] yielded an IC50 [1] of 17 µM, an IC50 (Sialidase-2) of 150 µM and a Ratio IC50 [2] of 8.8.
`O=c1c(O)c(-c2ccc(O)c(O)c2)oc2cc(O)cc(O)c12` [QUERCETIN] gave an IC50 [1] of 58 µM, an IC50 (Sialidase-2) of 160 µM and a Ratio IC50 [2] of 2.8.
In the case of `O=C(O)c1cc(O)c2c(c1)C(=O)c1cccc(O)c1C2=O` [RHEIN], the IC50 [1] is reported as 14 µM, the IC50 (Sialidase-2) is reported as 130 µM and the Ratio IC50 [2] is reported as 9.3.
For `COc1cc(O)c2c(c1)O[C@H](c1ccc(O)cc1)CC2=O` [SAKURANETIN], the IC50 [1] was > 1000 µM, the IC50 (Sialidase-2) was 890 µM and the Ratio IC50 [2] was < 0.9.
For `O=c1cc(-c2ccc(O)cc2)oc2cc(O)c(O)c(O)c12` [SCUTELLAREIN], the IC50 [1] was 50 µM, the IC50 (Sialidase-2) was 55 µM and the Ratio IC50 [2] was 1.1.
For `O=c1cc(-c2cc(O)c(O)c(O)c2)oc2cc(O)cc(O)c12` [TRICETIN], the IC50 [1] was 39 µM, the IC50 (Sialidase-2) was 130 µM and the Ratio IC50 [2] was 3.3.
